# Shown are actives, neighbours in structure and some others; about 1.9% of the full set was active somewhere.
# M4 ag: CHRM4 agonism in calcium assay; P08173; CHO-K1 hM4/Gqi5, Fluo-8 calcium fluorescence; vehicle 0%, full acetylcholine response 100%; activation, % at 3 µM; 360,000 tested, 0.14% active;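 active means activation above the run mean over all test wells plus 3 SD, cut at about 32% in these data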;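 further: peak over basal fluorescence ratio per well then scaled between controls; 0% = DMSO wells and 100% = acetylcholine at EC100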
# Target sequence (P08173 whole entry, looked up): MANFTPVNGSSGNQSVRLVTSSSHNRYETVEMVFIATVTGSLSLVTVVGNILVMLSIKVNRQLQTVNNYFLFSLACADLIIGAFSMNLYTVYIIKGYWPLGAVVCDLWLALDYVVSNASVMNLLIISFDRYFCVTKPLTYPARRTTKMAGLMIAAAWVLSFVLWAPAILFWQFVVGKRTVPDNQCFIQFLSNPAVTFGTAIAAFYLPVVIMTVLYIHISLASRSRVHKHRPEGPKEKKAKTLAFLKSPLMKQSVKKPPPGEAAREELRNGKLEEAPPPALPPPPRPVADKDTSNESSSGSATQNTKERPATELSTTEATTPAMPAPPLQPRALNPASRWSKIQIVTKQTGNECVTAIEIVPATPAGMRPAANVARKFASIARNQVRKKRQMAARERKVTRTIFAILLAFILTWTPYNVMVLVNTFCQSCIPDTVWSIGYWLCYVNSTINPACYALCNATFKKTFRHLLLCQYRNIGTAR
# M5 antag: antagonists of human muscarinic M5 receptor (CHRM5); P08912; CHO-hM5 cells, Fluo-8 calcium fluorescence, ACh EC80; inhibition, % at 3 µM; 360,000 tested, 0.59% active;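 active means inhibition above a per-plate cutoff, the mean of that plate's test compounds plus 3 SD, cut at about 27% in these data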;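 further: 0% = acetylcholine EC80 with DMSO and 100% = DMSO without agonist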
# CHRM4 PAM: CHRM4 positive allosteric modulation; P08173; CHO-K1 hM4/Gqi5, Fluo-8 calcium fluorescence, ACh EC20; 0% = ACh EC20, 100% = maximal ACh; activation, % at 3 µM; 360,000 tested, 0.4% active; AID 624126;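 active means activation above its plate's cutoff, the mean activation of sample wells plus 3 SD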
# CHRM5 agonist: agonists of human muscarinic M5 receptor (CHRM5) | P08912 | activation, % at 3 µM | 360,000 tested, 0.19% active | CHO-K1 hM5 cells, Fluo-8 calcium fluorescence; 0% DMSO wells, 100% maximal acetylcholine response;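 active means activation above the run's mean over test compounds plus 3 SD, cut at about 23% in these data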;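 further: signal is peak over basal fluorescence ratio across the kinetic read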
# CHRM5 PAM: CHRM5 positive allosteric modulation; P08912; CHO-K1 hM5, Fluo-8 calcium, ACh EC20 PAM; 0% = ACh EC20, 100% = ACh EC100; activation, % at 3 µM; 360,000 tested, 0.3% active; AID 624038;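 active means activation above the run cutoff, the mean activation of all test compounds plus 3 SD, cut at about 18% in these data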
#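 Assay system – human M5 receptor in CHO-K1 cells · Read-out – % activation, ACh-normalized · Technique – Fluo-8 calcium fluorescence · Dosing – single-point, 3 µM nominal · Incubation – Fluo-8 loading 80 min at 37 °C plus 30 min room temperature · Repeats – singlicate, one well per test compound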
# M4 antag: antagonists of human muscarinic M4 receptor (CHRM4); CHO-hM4 cells, ACh EC80, Fluo-8 calcium fluorescence; inhibition, % at 3 µM; 360,000 tested, 0.73% active;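 active means inhibition above its plate's cutoff, the mean inhibition of sample wells plus 3 SD, cut at about 27% in these data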;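 further: 0% = acetylcholine EC80 with DMSO and 100% = DMSO without agonist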
# Starred values were filed as active, the others as inactive.
SMILES,M4 ag,M5 antag,CHRM4 PAM,CHRM5 agonist,CHRM5 PAM,M4 antag
O=C(Nc1ccc(F)c(Cl)c1)Nc1csc2ccccc12,20,34*,-11,7,-26,18
O=C(Nc1cc(C(F)(F)F)ccc1F)C1CCC1,1,-13,-1,-4,-4,2
O=C(CSc1nc2c(cnn2-c2ccccc2)c(=O)[nH]1)c1ccc(Cl)cc1,0,-6,5,-1,4,0
Cc1c(C2CC(=O)N(c3ccccc3)C2=O)[nH]n(-c2ccccc2)c1=O (stereo not drawn),2,3,0,-1,-6,-4
CC1(C)CC(=O)C=C(N2CCNCC2)C1,1,-10,0,-6,6,-17
CCOC(=O)c1ccc(N=C2C(=S)N(c3ccc(C(=O)OCC)cc3)C(=N)N2/N=C/c2ccccc2)cc1,1,87*,-31,-7,-20,99*
Cc1ccc(NC(=O)c2ccc(NC(=O)C3CCCCC3C(=O)O)cc2)cc1 (stereo not drawn),1,0,1,-4,0,-10
O=C(O)c1ccccc1O,2,-9,13,26*,-14,-26
CCOC(=O)Cn1c(=N)n(CCOc2ccc(OC)cc2)c2ccccc21,2,1,4,-5,5,7
Cc1cc(/C=C2/SC(=S)N(c3cccc(C(F)(F)F)c3)C2=O)c(C)n1-c1cccnc1,16,21,-14,3,-15,39*
CC(=O)Nc1ccc(N/C(N)=N/c2nc(C)cc(C)n2)cc1,0,-3,-6,-3,4,1
CCOC(=O)N1CCN(c2nc3ccc(C(=O)c4ccccc4)cc3n3cnnc23)CC1,1,-2,31*,7,16,1
CCC(C(=O)OCC(=O)C1(O)CCC2C3CCC4=CC(=O)CCC4(C)C3C(O)CC21C)C(C)C (stereo not drawn),15,19,-12,-6,-27,28*
Cc1noc2ncnc(Sc3ccccc3Cl)c12,-1,-3,2,-4,13,-2
COC(=O)c1ccc(Cl)cc1NC(=O)/C=C/c1ccc(C)o1,0,16,3,0,20*,1
O=c1sc(/C=N/Nc2ccccc2)c(Cl)n1Cc1ccccc1,-1,6,-6,0,-5,12
CCCCN(CC)C(=O)c1n[nH]c(=O)c2ccccc12,2,-16,25,7,25*,-3
COC(=O)c1c(-c2ccccc2)csc1N,3,0,-5,-1,2,12
C=CCNC(=S)NC1CC(C)(C)NC(C)(C)C1,1,1,15,-3,3,-10
CCCCOc1ccc(C(=O)Nc2cccc(C)n2)cc1,8,-1,6,0,-4,94*
COC(=O)[C@H](CCSC)NC(=O)NCCC1=CCCCC1,1,35*,0,-1,-21,9
Cc1cc(S(=O)(=O)Nc2cccnc2)c(Cl)cc1Cl,0,-4,2,3,-1,-12
Cc1ccc(OCC2Cn3c(nc4c3c(=O)n(C)c(=O)n4C)O2)cc1 (stereo not drawn),0,-5,4,2,3,5
Cc1cc2cc(CNC(=O)c3ccc(S(=O)(=O)N4CCCC4)cc3)ccc2n1C,3,8,-15,-1,-7,35*
Cc1ccc2c(c1C)NC(=O)C21N2CCCC2C(C(=O)c2ccc3ccccc3c2)C12C(=O)Nc1ccccc12 (stereo not drawn),0,6,11,8,19*,3
SMILES,M4 ag,M5 antag,CHRM4 PAM,CHRM5 agonist,CHRM5 PAM,M4 antag
CC[C@H](C)Cc1cn([C@@H](CCCN=C(NC(=O)OC(C)(C)C)NC(=O)OC(C)(C)C)C(=O)NCCCCCCCCCCC(=O)N2CCN(C(=O)OC(C)(C)C)CC2)nn1,1,6,-14,-11,-5,36*
O=C(Cc1ccc(NC(=O)C2CCCN(C(=O)C3CCCCC3)C2)cc1)Nc1cccc(C(=O)N2CCCC2)c1 (stereo not drawn),-2,8,17*,1,-5,-1
COC(=O)N1C(=O)[C@@](c2ccc(OC)cc2)(C(C)C)N1C(=O)OC,1,-3,13,3,20*,-4
CCN(C(=O)CSc1nnnn1C)c1c(N)n(Cc2ccccc2)c(=O)[nH]c1=O,2,-4,1,2,-1,2
CC(C)NC(=O)C1(C)CN(S(C)(=O)=O)CC(=O)N1CC(F)(F)F (stereo not drawn),2,4,3,1,-5,-8
Fc1ccc(-c2cc(C(F)(F)C(F)F)[nH]n2)cc1,28,13,-12,32*,-9,6
O=C(c1cccs1)N1CCN(C23CC4CC(CC(C4)C2)C3)CC1,2,-14,-17,-7,-6,40*
CC1(OC(=O)C2CCCC2)C(=O)C=C2C=C(c3ccsc3)N(C3CCCC3)C=C2C1=O (stereo not drawn),1,1,6,39*,-8,-7
COc1ccc(C(=O)NCCCc2nc3ccccc3n2Cc2cc(C)ccc2C)cc1OC,7,-3,-7,15,-13,-3
O=c1cc(SCc2ccc(Cl)cc2Cl)nc[nH]1,1,15,2,-2,0,1
CCC(=O)c1ccc(OCC(=O)Nc2cccc(S(=O)(=O)N3CCCCCC3)c2)cc1,26,29*,-13,5,-31,25
Cc1cccc(OCc2nc(C#N)c(N3CCCC3)o2)c1,0,-11,2,-4,21*,-11
CC1CN(c2ccc(Oc3ccccc3)cc2)c2nc3c(c(=O)[nH]c(=O)n3C)n2C1 (stereo not drawn),1,-2,17*,-1,10,-11
Cc1cc2c(cc1S(=O)(=O)N(C)C1CCCCC1)OCC(=O)N2,22,19,-6,4,-16,0
CC(C)Cn1c(N)c(C=O)c(=O)n(C)c1=O,0,2,-2,6,18*,0
Cc1sc2ncnc(N3CCC(C(=O)Nc4ccc(Br)cc4Br)CC3)c2c1C,0,-2,22*,2,0,-5
O=C(Oc1ccc(N2C(=O)C3C4CCC(C4)C3C2=O)cc1)c1ccco1 (stereo not drawn),2,13,1,-4,-4,1

# Compound activity: PubChem BioAssay, The Scripps Research Institute Molecular Screening Center
